According to ChEMBL document CHEMBL3774315, “Discovery of new low-molecular-weight p53-Mdmx disruptors and their anti-cancer activities” (Bioorg Med Chem, 2016):
Calls of active or inactive are those of the source. The calls are words filed in the database; no cut-off is given here.

Columns and labels:
[1] = target: Cellular tumor antigen p53/Peptidyl-prolyl cis-trans isomerase D (Homo sapiens, UniProt P04637+Q08752); assay: Inhibition of Flag-tagged p53/GST-tagged PPID (unknown origin) expressed in Escherichia coli BL21 after 1 hr by ELISA microplate reader method
[2] = target: Cellular tumor antigen p53/Death-associated protein kinase 1 (Homo sapiens, UniProt P04637+P53355); assay: Inhibition of Flag-tagged p53/GST-tagged DAPK1 (unknown origin) expressed in Escherichia coli BL21 after 1 hr by ELISA microplate reader method
[3] = target: Tumour suppressor p53/oncoprotein Mdm2 (Homo sapiens, UniProt P04637+Q00987); assay: Inhibition of Flag-tagged p53/GST-tagged Mdm2 (unknown origin) expressed in Escherichia coli BL21 after 1 hr by ELISA microplate reader method
[4] = target: Tumour suppressor protein p53/Mdm4 (Homo sapiens, UniProt O15151+P04637); assay: Inhibition of Flag-tagged p53/GST-tagged Mdmx (unknown origin) expressed in Escherichia coli BL21 after 1 hr by ELISA microplate reader method
[5] = test system: MDA-MB-468; assay: Cytotoxicity against human MDA-MB-468 cells expressing mutant p53 assessed as growth inhibition after 48 hrs by crystal violet staining based spectrophotometry; assay type: functional, cell-based
How it was run: (§1)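 Cells seeded at 2 × 10^4 per well and held 24 h at 37 °C in 5% CO2. Serial dilutions (0, 10, 15, 20, 25 or 30 µM) then added for 48 h. Cells stained 15 min with crystal violet (0.75% dye, 0.25% NaCl, 1.75% formaldehyde, 50% EtOH) and read at 600 nm. Viability is expressed as percent of untreated control.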

[6] = test system: Mus musculus; assay: Induction of apoptosis in human HCT116 cells xenografted nude BALB/c mouse tumors at 100 to 150 mg/kg/day, po administered every other day until day 38 and measured on day 40 by TUNEL assay; assay type: functional, organism-based; conditions: HCT-116
How it was run: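 Tumor sections from orally dosed HCT116-xenograft nude mice underwent TUNEL staining, performed by an outside service. TUNEL-positive cells were counted as a percentage of all cells over eight fields at ×20 magnification.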

[7] = test system: Mus musculus; assay: Upregulation of Mdm2 protein expression in human HCT116 cells xenografted nude BALB/c mouse tumors at 150 mg/kg/day, po administered every other day until day 38 and measured on day 40 by Western blot analysis; assay type: functional, organism-based; conditions: HCT-116
How it was run: (§2)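 Tumors excised at day 40 from orally dosed HCT116-xenograft nude mice, frozen in liquid nitrogen, ground and suspended in lysis buffer, then spun at 15,000 × g at 4 °C. 10 µg protein (measured by BCA) run on SDS-PAGE, blotted to PVDF and probed for p53, Mdm2, p21 and cleaved caspase 3 (1:1000) or full-length caspase 3 (3:1000). ECL detection.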

[8] = test system: MCF7; assay: Upregulation of p21 in human MCF7 cells after 24 hrs by Western blot analysis; assay type: functional, cell-based
How it was run: (§3)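 MCF-7 cells plated at 1.0 × 10^6 per 60-mm dish, grown 24 h, washed and given fresh medium for another 24 h. Treated with compound or 0.1% DMSO for 24 or 48 h. Floating and adherent cells lysed in Tris/NaCl/EDTA/EGTA/NP-40 buffer with Na3VO4, NaF, DTT, PMSF and protease inhibitors. 10 µg protein separated by SDS-PAGE, probed with primary antibodies at 1:1000, detected by ECL chemiluminescence.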

[9] = test system: HCT-116; assay: Cytotoxicity against human HCT116 cells expressing WT p53 and Mdmx assessed as growth inhibition after 48 hrs by crystal violet staining based spectrophotometry; assay type: functional, cell-based; how it was run: as §1
[10] = test system: MCF7; assay: Upregulation of p53 in human MCF7 cells after 24 hrs by Western blot analysis; assay type: functional, cell-based; how it was run: as §3
[11] = test system: MCF7; assay: Cytotoxicity against human MCF7 cells expressing WT p53 and Mdmx assessed as growth inhibition after 48 hrs by crystal violet staining based spectrophotometry; assay type: functional, cell-based; how it was run: as §1
[12] = test system: Mus musculus; assay: Toxicity in human HCT116 cells xenografted nude BALB/c mouse assessed as body weight loss at 100 mg/kg/day, po administered every other day until day 38 and measured on day 40; assay type: organism-based, HCT-116; conditions: in vivo
How it was run: (§4)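 HCT116 cells (1.5 × 10^6 per 100 µL Matrigel) injected s.c. into the backs of 6-week-old female BALB/c-nu/nu mice. Once tumors reached 70–143 mm3, compound (2.0 or 3.0 mg/200 µL) or vehicle (0.1% Tween 80, 200 µL) was given orally every other day until day 38. n = 6 or 9 treated, 7 control. Tumor length, width and body weight were monitored. Activity is mean treated tumor volume as a percentage of control.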

[13] = test system: Mus musculus; assay: Upregulation of p53 protein expression in human HCT116 cells xenografted nude BALB/c mouse tumors at 150 mg/kg/day, po administered every other day until day 38 and measured on day 40 by Western blot analysis; assay type: functional, organism-based; conditions: HCT-116; how it was run: as §2
[14] = Cytotoxicity against human TIG7 cells expressing wild-type p53 assessed as growth inhibition after 48 hrs by crystal violet staining based spectrophotometry; conditions: tig7, 48 h
[15] = test system: Mus musculus; assay: Upregulation of p21 protein expression in human HCT116 cells xenografted nude BALB/c mouse tumors at 150 mg/kg/day, po administered every other day until day 38 and measured on day 40 by Western blot analysis; assay type: functional, organism-based; conditions: HCT-116; how it was run: as §2
[16] = Antitumor activity against human HCT116 cells xenografted in nude BALB/c mouse assessed as decrease in tumor growth at 100 mg/kg/day, po administered every other day until day 38 and measured on day 40; assay type: functional; conditions: HCT-116, po
How it was run: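 Female BALB/c-nu/nu mice, 6 weeks old, given HCT116 cells (1.5 × 10^6 in 100 µL Matrigel) subcutaneously in the back. Once tumours reached 70–143 mm3, drug (2.0 mg/200 µL) or vehicle (0.1% Tween 80, 200 µL) was given orally every other day to day 38. Tumour length/width and body weight were tracked. Result expressed as mean treated tumour volume as % of control mean.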

[17] = test system: A-427; assay: Cytotoxicity against human A427 cells expressing WT p53 and Mdmx assessed as growth inhibition after 48 hrs by crystal violet staining based spectrophotometry; assay type: functional, cell-based; how it was run: as §1
[18] = test system: Mus musculus; assay: Induction of apoptosis in human HCT116 cells xenografted nude BALB/c mouse tumors assessed as upregulation of caspase-3 protein expression at 150 mg/kg/day, po administered every other day until day 38 and measured on day 40 by Western blot analysis; assay type: functional, organism-based; conditions: HCT-116; how it was run: as §2
[19] = test system: IMR-32; assay: Increase in p53 expression in human IMR32 cells nuclei after 24 hrs by DAPI staining based immunofluorescence microscopy; assay type: functional, cell-based
How it was run: (§5)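 Cells seeded at 3.0 × 10^4/mL in chamber slides and grown 24 h, then exposed to 10 µM sample for a further 24 h. Fixed in 3% paraformaldehyde (25 °C, 30 min), permeabilized with 0.05% Triton X-100 and blocked with 3% BSA. Stained with anti-p53 (1:50, overnight, 4 °C) and an Alexa 488 secondary (1:200, 30 min). Nuclei counterstained with DAPI; examined by fluorescence/confocal microscopy.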

[20] = test system: Mus musculus; assay: Toxicity in human HCT116 cells xenografted nude BALB/c mouse assessed as body weight loss at 150 mg/kg/day, po administered every other day until day 38 and measured on day 40; assay type: organism-based, HCT-116; conditions: in vivo; how it was run: as §4
[21] = test system: MCF7; assay: Upregulation of Mdm2 in human MCF7 cells after 24 hrs by Western blot analysis; assay type: functional, cell-based; how it was run: as §3
[22] = test system: MCF7; assay: Increase in p53 expression in human MCF7 cells nuclei after 24 hrs by DAPI staining based immunofluorescence microscopy; assay type: functional, cell-based; how it was run: as §5
[23] = test system: A-431; assay: Cytotoxicity against human A431 cells expressing mutant p53 assessed as growth inhibition after 48 hrs by crystal violet staining based spectrophotometry; assay type: functional, cell-based; how it was run: as §1

Tumour suppressor p53/oncoprotein Mdm2, sequence (P04637 whole entry): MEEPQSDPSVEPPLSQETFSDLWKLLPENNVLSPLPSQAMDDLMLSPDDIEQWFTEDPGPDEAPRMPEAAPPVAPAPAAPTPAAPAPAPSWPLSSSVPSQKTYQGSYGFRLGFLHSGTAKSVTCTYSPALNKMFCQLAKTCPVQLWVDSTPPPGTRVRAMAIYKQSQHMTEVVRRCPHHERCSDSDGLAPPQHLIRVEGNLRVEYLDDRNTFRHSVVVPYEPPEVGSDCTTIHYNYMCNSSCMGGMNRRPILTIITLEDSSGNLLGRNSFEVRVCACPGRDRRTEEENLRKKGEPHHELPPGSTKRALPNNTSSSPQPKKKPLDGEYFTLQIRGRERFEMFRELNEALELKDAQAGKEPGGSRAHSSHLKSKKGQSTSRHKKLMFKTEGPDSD
Tumour suppressor p53/oncoprotein Mdm2, sequence (Q00987 whole entry): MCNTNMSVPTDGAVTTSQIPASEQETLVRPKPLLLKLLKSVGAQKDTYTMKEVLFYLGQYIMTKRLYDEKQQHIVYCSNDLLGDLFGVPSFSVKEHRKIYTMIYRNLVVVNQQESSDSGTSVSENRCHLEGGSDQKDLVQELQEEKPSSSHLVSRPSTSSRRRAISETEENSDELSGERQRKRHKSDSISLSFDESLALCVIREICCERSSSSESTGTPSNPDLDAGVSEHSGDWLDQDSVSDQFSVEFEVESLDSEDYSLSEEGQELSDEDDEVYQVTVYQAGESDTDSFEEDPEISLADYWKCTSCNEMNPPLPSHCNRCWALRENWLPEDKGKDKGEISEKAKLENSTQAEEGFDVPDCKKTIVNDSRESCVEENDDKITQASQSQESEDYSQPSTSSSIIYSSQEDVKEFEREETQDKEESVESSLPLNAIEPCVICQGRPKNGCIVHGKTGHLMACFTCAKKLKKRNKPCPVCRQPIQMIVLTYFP
Cellular tumor antigen p53/Death-associated protein kinase 1, sequence (P04637 whole entry): as the sequence (P04637 whole entry) above
Cellular tumor antigen p53/Death-associated protein kinase 1, sequence (P53355 whole entry): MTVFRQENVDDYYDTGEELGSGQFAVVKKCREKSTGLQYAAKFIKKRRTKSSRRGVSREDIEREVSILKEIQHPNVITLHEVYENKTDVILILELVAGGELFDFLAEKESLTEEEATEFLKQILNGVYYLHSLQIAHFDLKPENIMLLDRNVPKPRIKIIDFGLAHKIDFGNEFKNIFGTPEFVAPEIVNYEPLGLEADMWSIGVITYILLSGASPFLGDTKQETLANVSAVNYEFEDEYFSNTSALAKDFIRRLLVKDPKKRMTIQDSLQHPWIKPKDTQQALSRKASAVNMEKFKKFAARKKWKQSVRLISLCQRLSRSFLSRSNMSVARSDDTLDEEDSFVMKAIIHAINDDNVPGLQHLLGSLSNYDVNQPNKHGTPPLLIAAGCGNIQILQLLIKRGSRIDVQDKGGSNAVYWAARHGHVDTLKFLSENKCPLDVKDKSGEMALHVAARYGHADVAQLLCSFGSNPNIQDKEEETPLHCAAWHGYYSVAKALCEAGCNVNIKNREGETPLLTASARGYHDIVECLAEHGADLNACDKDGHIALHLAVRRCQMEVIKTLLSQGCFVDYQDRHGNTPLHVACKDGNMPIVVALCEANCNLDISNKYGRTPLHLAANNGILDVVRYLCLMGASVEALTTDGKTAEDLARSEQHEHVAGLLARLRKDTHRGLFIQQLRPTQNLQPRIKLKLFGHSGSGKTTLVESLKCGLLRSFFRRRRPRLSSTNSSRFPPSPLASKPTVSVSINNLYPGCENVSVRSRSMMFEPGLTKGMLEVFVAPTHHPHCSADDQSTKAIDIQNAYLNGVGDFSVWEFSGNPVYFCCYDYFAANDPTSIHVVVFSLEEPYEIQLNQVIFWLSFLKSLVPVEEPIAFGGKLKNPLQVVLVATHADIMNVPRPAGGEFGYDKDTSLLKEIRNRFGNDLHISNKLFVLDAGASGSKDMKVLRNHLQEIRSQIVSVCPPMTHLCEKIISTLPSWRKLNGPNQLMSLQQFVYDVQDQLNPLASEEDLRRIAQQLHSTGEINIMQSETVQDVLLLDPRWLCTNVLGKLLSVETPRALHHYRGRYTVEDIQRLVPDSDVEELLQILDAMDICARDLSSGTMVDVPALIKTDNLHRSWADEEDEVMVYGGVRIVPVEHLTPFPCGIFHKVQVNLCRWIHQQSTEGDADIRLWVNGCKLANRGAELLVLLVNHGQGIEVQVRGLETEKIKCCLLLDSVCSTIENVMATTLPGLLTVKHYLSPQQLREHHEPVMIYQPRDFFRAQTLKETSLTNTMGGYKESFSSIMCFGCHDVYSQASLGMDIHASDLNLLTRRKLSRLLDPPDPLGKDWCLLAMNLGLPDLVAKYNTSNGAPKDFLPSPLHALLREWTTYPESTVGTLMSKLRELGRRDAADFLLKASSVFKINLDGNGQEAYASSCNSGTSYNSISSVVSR
Cellular tumor antigen p53/Peptidyl-prolyl cis-trans isomerase D, sequence (P04637 whole entry): as the sequence (P04637 whole entry) above
Cellular tumor antigen p53/Peptidyl-prolyl cis-trans isomerase D, sequence (Q08752 whole entry): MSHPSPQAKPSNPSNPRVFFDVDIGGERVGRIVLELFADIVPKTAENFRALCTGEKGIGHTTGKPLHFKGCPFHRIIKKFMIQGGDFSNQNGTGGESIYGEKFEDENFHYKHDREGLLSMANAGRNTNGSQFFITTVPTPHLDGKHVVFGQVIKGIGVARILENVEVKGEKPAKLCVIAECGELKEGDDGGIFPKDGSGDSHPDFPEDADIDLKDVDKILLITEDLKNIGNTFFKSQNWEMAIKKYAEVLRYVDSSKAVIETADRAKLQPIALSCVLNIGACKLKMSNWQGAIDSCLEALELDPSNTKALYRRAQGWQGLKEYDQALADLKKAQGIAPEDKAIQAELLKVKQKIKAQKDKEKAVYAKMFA
Tumour suppressor protein p53/Mdm4, sequence (P04637 whole entry): as the sequence (P04637 whole entry) above
Tumour suppressor protein p53/Mdm4, sequence (O15151 whole entry): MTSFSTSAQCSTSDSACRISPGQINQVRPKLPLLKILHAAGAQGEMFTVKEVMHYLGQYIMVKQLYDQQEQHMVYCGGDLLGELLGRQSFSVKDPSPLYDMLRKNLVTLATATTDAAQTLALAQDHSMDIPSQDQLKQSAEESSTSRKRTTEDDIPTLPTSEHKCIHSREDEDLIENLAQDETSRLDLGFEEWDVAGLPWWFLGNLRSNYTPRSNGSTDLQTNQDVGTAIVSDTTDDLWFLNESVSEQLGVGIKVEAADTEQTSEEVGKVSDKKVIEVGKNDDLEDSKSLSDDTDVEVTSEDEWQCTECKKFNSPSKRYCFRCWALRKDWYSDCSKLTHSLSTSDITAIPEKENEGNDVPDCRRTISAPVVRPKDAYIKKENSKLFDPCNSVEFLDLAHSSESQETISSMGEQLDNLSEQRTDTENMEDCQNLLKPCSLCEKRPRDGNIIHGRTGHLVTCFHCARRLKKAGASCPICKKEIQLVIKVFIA

| Structure (SMILES) | IC50 [1] [µM] | IC50 [3] [µM] | IC50 [4] [µM] | IC50 [2] [µM] | further results |
| --- | --- | --- | --- | --- | --- |
| O=C(Nc1ccccc1S)c1ccc(Cl)cc1 | > 25 | 18.4 | 3.4 | > 25 | – |
| CC(C)C(=O)Nc1ccccc1SC(=O)C(C)C | > 25 | 13.1 | 1.5 | > 25 | growth inhibition (GI) [5]: Active; Activity [6]: Dose-dependent effect; Activity [7]: Active; Activity [8]: Dose-dependent effect; growth inhibition (GI) [9]: Dose-dependent effect; Activity [10]: Dose-dependent effect; growth inhibition (GI) [11]: Dose-dependent effect; Activity [12]: Non-toxic; Activity [13]: Active; Activity [14]: Toxic; Activity [15]: Active; T/C % at 100 mg/kg/day [16]: 49%; growth inhibition (GI) [17]: Dose-dependent effect; Activity [18]: Active; Activity [19]: Active; Activity [20]: Non-toxic; Activity [21]: Dose-dependent effect; Activity [22]: Active; growth inhibition (GI) [23]: Active |
| CC(C)C(=O)Nc1ccccc1O | > 25 | > 25 | > 25 | > 25 | – |
| CC(C)C(=O)Nc1ccccc1S | > 25 | > 25 | 6.3 | > 25 | growth inhibition (GI) [5]: Active; growth inhibition (GI) [9]: Active; growth inhibition (GI) [11]: Active; growth inhibition (GI) [17]: Active; growth inhibition (GI) [23]: Active |
| COc1ccc(C2=N[C@@H](c3ccc(Cl)cc3)[C@@H](c3ccc(Cl)cc3)N2C(=O)N2CCNC(=O)C2)c(OC(C)C)c1 | – | – | – | – | Activity [8]: Active; Activity [10]: Active; Activity [19]: Active; Activity [21]: Active; Activity [22]: Active |
| CC(C)C(=O)Nc1ccccc1OC(=O)C(C)C | > 25 | > 25 | > 25 | > 25 | – |

The next lines start with results.

| IC50 [1] [µM] | IC50 [3] [µM] | IC50 [4] [µM] | Structure (SMILES) | IC50 [2] [µM] | further results |
| --- | --- | --- | --- | --- | --- |
| > 25 | > 25 | > 25 | CCCCCCCC(=O)Nc1ccccc1S | > 25 | – |
| > 25 | > 25 | 7.2 | O=C(Nc1ccccc1S)c1ccccc1 | > 25 | – |
| > 25 | 15.3 | 8.9 | O=C(Nc1ccccc1S)c1ccc(Cl)nc1 | > 25 | – |
| > 25 | 14.6 | 4.6 | CC(C)C(=O)Sc1ccccc1NC(=O)c1ccccc1 | > 25 | – |
